According to ChEMBL document CHEMBL1125583, “Synthesis of an (iodovinyl)misonidazole derivative for hypoxia imaging” (J Med Chem, 1991):

How the values were obtained:
[1] = Compound was tested for the partition coefficient between octanol and water.; assay type: physicochemical
Summary of the method: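 Octanol/water partition: octanol and water mutually pre-saturated for 24 h before the study; compound absorbance read at 318 nm in the water-saturated octanol phase and in the octanol-saturated water phase; coefficient taken as the ratio of the two absorbances.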

V79 = assay: Anoxic/Oxic uptake ratio was measured in V-79 cell line at 3h.; assay type: functional, cell-based; details: Cricetulus griseus
Summary of the method: (§1)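 [131I]-labelled agent at 50 μM in 1 mL medium (25 mM HEPES), rinsed then replaced with fresh labelled medium. Monolayers (exponential or unfed plateau phase) held as thin film at 37 °C under 95% air/5% CO2 (oxic) or 95% N2/5% CO2 (anoxic) for 3 h. Cells trypsinized, gamma-counted, uptake as pmol/10^6 cells. Ratio = anoxic/oxic uptake, three plates.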

RIF-1 = assay: Anoxic/Oxic uptake ratio was measured in RIF-1 cell line at 3h.; assay type: functional, cell-based; details: Mus musculus; summary of the method: as §1
EMT6 = assay: Anoxic/Oxic uptake ratio was measured in EMT-6 cell line at 3h.; assay type: functional, cell-based; details: Mus musculus; summary of the method: as §1
Rattus norvegicus = species: Rattus norvegicus; assay: Anoxic/Oxic uptake ratio was measured in rat myocytes at 3h.; assay type: functional
Summary of the method: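 Adult rat myocytes from collagenase dissociation, cultured overnight at 37 °C in modified MEM. Thin medium layer with 50 μM [131I]-labelled agent at 37 °C under 95% air/5% CO2 or 95% N2/5% CO2, anoxia confirmed by dithionite/methylene blue indicator. Cells rinsed cold, EtOH-fixed, counted microscopically, scraped and gamma-counted. Uptake as dpm per cells; eight plates.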

CaOs-1 cell line = assay: Anoxic/Oxic uptake ratio was measured in CaOs-1 cell line at 3h.; assay type: functional, cell-based; details: Canis lupus familiaris; summary of the method: as §1

| SMILES | Partition coefficient [1] | Uptake ratio (V79) | Uptake ratio (RIF-1) | Uptake ratio (EMT6) | Uptake ratio (Rattus norvegicus) | Uptake ratio (CaOs-1 cell line) |
| --- | --- | --- | --- | --- | --- | --- |
| COC[C@H](O)Cn1ccnc1[N+](=O)[O-] | 0.41 | – | – | – | – | – |
| O=[N+]([O-])c1nccn1C[C@@H](O)C/C=C/I | 2.52 | 12.5 | 23.2 | 11 | 22 | 10.2 |
| O=[N+]([O-])c1nccn1C[C@@H](O)CF | 0.4 | 27.3 | 28.5 | 12.6 | 20.3 | 18 |
| COC[C@H](O)Cn1cc(Br)nc1[N+](=O)[O-] | 2.87 | – | – | – | – | – |
